ChEMBL document CHEMBL4673298, “Exploration of Structure-Activity Relationship of Aromatic Aldehydes Bearing Pyridinylmethoxy-Methyl Esters as Novel Antisickling Agents” (J Med Chem, 2020)
Calls of active or inactive are those of the source. The calls are words filed in the database; no cut-off is given here.

What was measured:
[1] = Inhibition of sickling in sickle cell RBCs from blood isolated from patient with homozygous SS at 2 mM under hypoxic conditions incubated for 2 hrs; type: functional; details: Homo sapiens, Erythrocyte
Summary of the method: (§1)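 SS blood, hematocrit 20%, preincubated under air with compound (0.5, 1, 2 mM) for 1 h at 37 °C, then 2 h hypoxia (2.5% O2/97.5% N2) at 37 °C. Aliquots are fixed in 2% glutaraldehyde without air exposure. Cell morphology is scored from bright-field images at 40×. Three biological replicates, mean ± SD.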

[2] = system: Red blood cell; assay: Binding affinity to Hemoglobin in sickle cell RBCs from blood isolated from patient with homozygous SS assessed as increase in hemoglobin modification under hypoxic conditions incubated for 2 hrs […]; type: tissue-based; details: Homo sapiens
Summary of the method: (§2)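 SS blood, hematocrit 20%, incubated under air with compound (0.5, 1, 2 mM) at 37 °C for 1 h, then hypoxic (2.5% O2/97.5% N2) at 37 °C for 2 h. Cells are washed and hemolyzed. Lysate is run on weak cation-exchange HPLC to quantify Hb adduct (modified Hb). Three biological replicates, mean ± SD.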

[3] = system: Erythrocyte; assay: Inhibition of sickling in sickle cell RBCs from blood isolated from patient with homozygous SS under hypoxic conditions incubated for 2 hrs; type: functional, tissue-based; details: Homo sapiens; summary of the method: as §1
[4] = system: Red blood cell; assay: Binding affinity to Hemoglobin in sickle cell RBCs from blood isolated from patient with homozygous SS assessed as increase in Hb affinity for oxygen under hypoxic conditions incubated for 2 hrs by oxygen equilibrium curve study; type: tissue-based; details: Homo sapiens
Summary of the method: (§3)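 SS blood, hematocrit 20%, incubated under air with compound (0.5, 1, 2 mM) at 37 °C for 1 h, then hypoxic (2.5% O2/97.5% N2) at 37 °C for 2 h. Cells are washed in PBS and hemolyzed hypotonically. Lysate in 0.1 M potassium phosphate pH 7.0 is run by Hemox analysis for P50. ΔP50 is given as percent of DMSO control. Three biological replicates, mean ± SD.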

[5] = species: Homo sapiens; assay: Binding affinity to Hemoglobin in normal human whole blood assessed as increase in Hb affinity for oxygen at 2 mM by oxygen equilibrium curve study; type: tissue-based
Summary of the method: (§4)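 Normal human whole blood, hematocrit 30%, incubated with or without compound in DMSO (0.5, 1.0 or 2.0 mM; 2 mM for the time course) at 37 °C. The blood is tonometered about 7 min at 37 °C against gas with 0.804, 2.935 and 5.528% O2 (6, 20, 40 mmHg). sO2 and pO2 are read on a blood gas analyzer. ΔP50% is taken relative to no compound. Time course sampled at 1, 2, 4, 8, 12, 24 h.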

[6] = species: Homo sapiens; assay: Binding affinity to Hemoglobin in normal human whole blood assessed as increase in Hb affinity for oxygen incubated for 1.5 hrs by oxygen equilibrium curve study; type: tissue-based; summary of the method: as §4
[7] = system: Red blood cell; assay: Binding affinity to Hemoglobin in sickle cell RBCs from blood isolated from patient with homozygous SS assessed as increase in Hb affinity shift for oxygen at 1 mM under hypoxic conditions incubated for 2 hrs by oxygen equilibrium curve study; type: tissue-based; details: Homo sapiens; summary of the method: as §3
[8] = Inhibition of sickling in sickle cell RBCs from blood isolated from patient with homozygous SS at 1 mM under hypoxic conditions incubated for 2 hrs; type: functional; details: Homo sapiens, Erythrocyte; summary of the method: as §1
[9] = system: Red blood cell; assay: Binding affinity to Hemoglobin in sickle cell RBCs from blood isolated from patient with homozygous SS assessed as increase in hemoglobin modification at 1 mM under hypoxic conditions incubated for 2 hrs […]; type: tissue-based; details: Homo sapiens; summary of the method: as §2
[10] = system: Red blood cell; assay: Binding affinity to Hemoglobin in sickle cell RBCs from blood isolated from patient with homozygous SS assessed as increase in Hb affinity shift for oxygen at 2 mM under hypoxic conditions incubated for 2 hrs by oxygen equilibrium curve study; type: tissue-based; details: Homo sapiens; summary of the method: as §3
[11] = system: Red blood cell; assay: Binding affinity to Hemoglobin in sickle cell RBCs from blood isolated from patient with homozygous SS assessed as increase in Hb affinity shift for oxygen at 0.5 mM under hypoxic conditions incubated for 2 hrs by oxygen equilibrium curve study; type: tissue-based; details: Homo sapiens; summary of the method: as §3
[12] = system: Red blood cell; assay: Binding affinity to Hemoglobin in sickle cell RBCs from blood isolated from patient with homozygous SS assessed as increase in hemoglobin modification at 0.5 mM under hypoxic conditions incubated for 2 hrs […]; type: tissue-based; details: Homo sapiens; summary of the method: as §2
[13] = system: Red blood cell; assay: Binding affinity to Hemoglobin in sickle cell RBCs from blood isolated from patient with homozygous SS assessed as increase in hemoglobin modification at 2 mM under hypoxic conditions incubated for 2 hrs […]; type: tissue-based; details: Homo sapiens; summary of the method: as §2
[14] = Inhibition of sickling in sickle cell RBCs from blood isolated from patient with homozygous SS at 0.5 mM under hypoxic conditions incubated for 2 hrs; type: functional; details: Homo sapiens, Erythrocyte; summary of the method: as §1
[15] = Stability in human whole blood assessed as parent compound level at 1 mM incubated for 24 hrs by reversed-phase HPLC analysis; type: ADME, tissue-based; details: read-out: Stabilty
Summary of the method: (§5)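 Normal whole blood, hematocrit 30%, incubated with or without compound at 0.5 or 1 mM at 37 °C. Aliquots taken at 0, 4, 8, 24 h are deproteinized with 0.1 M formic acid in acetonitrile at 60–65 °C for 30 min, centrifuged and filtered. Reversed-phase C18 HPLC uses a 0.1% formic acid water/acetonitrile gradient, detection at 261 nm. Parent and carboxylic acid analogue are quantified; the acid serves as reference.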

[16] = system: Mus musculus; assay: Induction of in-vivo hemoglobin-O2 affinity shifts in C57BL/6 mouse at 150 mg/kg, ip dosed as single administration measured after 3 to 6 hrs by oxygen equilibrium curve study; type: functional, organism-based; details: time 3-6 hrs, TDE = time-dependent effect
Summary of the method: (§6)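 C57BL/6 mice (3 male, 3 female) receive a single intraperitoneal dose of 150 mg/kg. Blood is drawn by submandibular bleeding before dosing and at 1, 3 and 6 h, then hemolyzed. Hb modification and Hb-O2 affinity shift are measured; n = 6.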

[17] = Induction of in-vivo hemoglobin-O2 affinity shifts in C57BL/6 mouse at 150 mg/kg, ip dosed as single administration measured after 6 hrs by oxygen equilibrium curve study; type: functional; summary of the method: as §6
[18] = Induction of in-vivo modification of intracellular hemoglobin in C57BL/6 mouse at 150 mg/kg, ip dosed as single administration measured after 6 hrs by cation-exchange HPLC analysis
[19] = Drug metabolism in human whole blood assessed as carboxylic acid analogue formation at 0.5 to 1 mM incubated up to 24 hrs by reversed-phase HPLC analysis; type: ADME, tissue-based; details: 1000 µM, dose 0.5-1 mM; summary of the method: as §5
[20] = Stability in human whole blood assessed as parent compound level at 0.5 mM incubated for 24 hrs by reversed-phase HPLC analysis; type: ADME, tissue-based; details: read-out: Stabilty; summary of the method: as §5
[21] = system: Mus musculus; assay: Induction of in-vivo modification of intracellular hemoglobin in C57BL/6 mouse at 150 mg/kg, ip dosed as single administration measured after 1 to 6 hrs by cation-exchange HPLC analysis; type: functional, organism-based; details: time 1-6 hrs, TDE = time-dependent effect; summary of the method: as §6

SMILES	inhibition at 2000 µM [1] [%]	Activity [2]	inhibition [3]	Activity [4]	Activity [5]	Activity [6]	Activity [7] [%]	inhibition at 1000 µM [8] [%]	Activity [9] [%]	Activity [10] [%]	Activity [11] [%]	Activity ([5]; TDE = time-dependent effect)	Activity [12] [%]	Activity [13] [%]	inhibition at 500 µM [14] [%]	further results
COC(=O)c1ncccc1COc1cccc(O)c1C=O	> 90	Dose-dependent effect	Dose-dependent effect	Dose-dependent effect	inactive	inactive	–	–	–	–	–	–	–	–	–	–
COC(=O)c1ccc(COc2cccc(O)c2C=O)cn1	98.9	Dose-dependent effect	Dose-dependent effect	Dose-dependent effect	–	Dose-dependent effect	44.2	90.7	92.5	60.1	16.3	Tde	47.8	100	39.5	–
COC(=O)c1ccnc(COc2cccc(O)c2C=O)c1	> 90	Dose-dependent effect	Dose-dependent effect	Dose-dependent effect	–	Dose-dependent effect	–	–	> 80	–	–	Tde	–	< 100	–	–
COC(=O)c1cncc(COc2ccc(OC)cc2C=O)c1	> 90	Dose-dependent effect	Dose-dependent effect	Dose-dependent effect	–	Dose-dependent effect	–	–	60	–	–	Tde	–	< 100	–	–
COC(=O)c1cccc(COc2cccc(O)c2C=O)n1	93.2	Dose-dependent effect	Dose-dependent effect	Dose-dependent effect	inactive	inactive	29.2	54.2	81.1	48.6	5.4	–	29.2	100	7.6	remaining at 24 h, 1000 µM [15]: 83%; Activity [16]: Tde; Activity [17]: 5.5%; Activity [18]: 9.6%; Drug metabolism [19]: Metabolite_Detected; remaining at 24 h, 500 µM [20]: 89%; Activity [21]: Tde
COC(=O)c1ccc(COc2cccc(O)c2C=O)nc1	–	–	–	–	inactive	inactive	–	–	–	–	–	–	–	–	–	–
COC(=O)c1cccnc1COc1ccc(OC)cc1C=O	99	Dose-dependent effect	Dose-dependent effect	Dose-dependent effect	–	Dose-dependent effect	12.8	71.7	49.9	21.3	5.9	Tde	32.1	67.5	41.8	–
COc1ccc(OCc2cccc(CO)n2)c(C=O)c1	> 90	Dose-dependent effect	Dose-dependent effect	Dose-dependent effect	–	–	–	47	60	–	–	–	–	80	26	Activity [16]: Tde; Activity [17]: 1%; Activity [18]: 1.5%; Activity [21]: Tde
COC(=O)c1cncc(COc2cccc(O)c2C=O)c1	> 90	Dose-dependent effect	Dose-dependent effect	Dose-dependent effect	–	–	–	–	60	–	–	–	–	< 100	–	–
COC(=O)c1ccc(COc2ccc(OC)cc2C=O)cn1	96.5	Dose-dependent effect	Dose-dependent effect	Dose-dependent effect	–	Dose-dependent effect	19.5	81.6	64	32.3	9.9	Tde	36.1	81.3	29.1	–
COC(=O)c1ncccc1COc1ccc(OC)cc1C=O	99.1	Dose-dependent effect	Dose-dependent effect	Dose-dependent effect	inactive	inactive	13.9	97.7	62.3	25.4	4.4	–	30.2	79.2	37.6	–
COC(=O)c1cccc(COc2ccc(OC)cc2C=O)n1	88	Dose-dependent effect	Dose-dependent effect	Dose-dependent effect	inactive	inactive	20.1	48.2	41.7	37.1	4.8	–	20.9	63.8	17.5	–
CC(C)n1nccc1-c1ncccc1COc1cccc(O)c1C=O [VOXELOTOR]	–	–	–	–	–	–	80	98	100	–	41	–	55	–	56	–
COC(=O)c1ccc(COc2ccc(OC)cc2C=O)nc1	–	–	–	–	inactive	inactive	–	–	–	–	–	–	–	–	–	–
COC(=O)c1cccnc1COc1cccc(O)c1C=O	98.8	Dose-dependent effect	Dose-dependent effect	Dose-dependent effect	–	Dose-dependent effect	18.8	70.6	64.4	39.6	12.2	Tde	46	90.8	43.3	remaining at 24 h, 1000 µM [15]: 78%; Activity [16]: Tde; Activity [17]: 14.5%; Activity [18]: 16.9%; Drug metabolism [19]: Metabolite_Detected; remaining at 24 h, 500 µM [20]: 81%; Activity [21]: Tde
